Results on seven compounds are retold here after ChEMBL document CHEMBL2424632, “Substituted 2-hydroxy-N-(arylalkyl)benzamides induce apoptosis in cancer cell lines” (Eur J Med Chem, 2013).

For one assay, the system named is HCT-116. As to the kind of experiment: Cytotoxicity against human HCT116 cells after 72 hrs by calcein-AM assay. In kind it is functional, cell-based. The settings on record: HCT-116, 72 h.
The next assay concerns HeLa. Kind of assay: Cytotoxicity against human HeLa cells after 72 hrs by calcein-AM assay. Type of assay: functional, cell-based.
The test system of assay [1] is G-361. Kind of assay: Cytotoxicity against human G361 cells after 72 hrs by calcein-AM assay. Type of assay: functional, cell-based. The settings on record: G-361, 72 h.
The next assay has as its system MCF7. As to the kind of experiment: Cytotoxicity against human MCF7 cells after 72 hrs by calcein-AM assay. The following applies: MCF7, 72 h. In kind it is functional, cell-based.
In a further assay the test system is K562. As to the kind of experiment: Cytotoxicity against human K562 cells after 72 hrs by calcein-AM assay. In kind it is functional, cell-based. The following applies: K562, 72 h.
Assay [2] relates to G-361. Kind of assay: Induction of apoptosis in human G361 cells assessed as caspase-3/7 activation at 2 uM after 24 hrs by fluorescence assay relative to control. In kind it is functional. Put shortly: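 G361 cells seeded at 20,000 per well overnight, then exposed 24 h to compound at 2 µM final. 3x caspase-3/7 buffer (HEPES pH 7.4, NaCl, KCl, MgCl2, EGTA, NP-40, CHAPS, sucrose, DTT, PMSF) with Ac-DEVD-AMC substrate added; incubated 37 °C, fluorescence read after 4 h at 346/442 nm; activity expressed relative to untreated cells.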

The test system of another assay is HOS. Kind of assay: Cytotoxicity against human HOS cells after 72 hrs by calcein-AM assay. Type of assay: functional, cell-based.
Assay [3] has as its system G-361. As to the kind of experiment: Induction of apoptosis in human G361 cells. Type of assay: functional, cell-based.
The test system of assay [4] is G-361. As to the kind of experiment: Induction of autophagy in human G361 cells assessed as fragmentation of LC3 at 0.2 to 6 uM after 24 hrs by immunoblotting analysis. In kind it is functional, cell-based. In outline: (§1)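 Asynchronous G361 cells exposed 24 h; lysates made by harvesting in Laemmli sample buffer, resolved by SDS-PAGE, electroblotted to nitrocellulose, blocked, probed overnight with specific primary antibodies, then peroxidase-conjugated secondary antibodies; actin served as loading control.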
(Immunoblotting shows a protein as a band on a membrane.)

The subject of assay [5] is G-361. As to the kind of experiment: Downregulation of MDM2 protein expression in human G361 cells at 0.2 to 6 uM after 24 hrs by immunoblotting analysis. In kind it is functional, cell-based. Put shortly: as §1
In assay [6] the test system is G-361. Kind of assay: Downregulation of p53 protein expression in human G361 cells at 0.2 to 6 uM after 24 hrs by immunoblotting analysis. In kind it is functional, cell-based. In outline:
as §1

Assay [7] concerns G-361. Kind of assay: Induction of apoptosis in human G361 cells assessed as increase in p53 mRNA level. Type of assay: functional, cell-based.
The subject of assay [8] is G-361. As to the kind of experiment: Induction of apoptosis in human G361 cells assessed as increase in p53 protein level at 0.2 to 6 uM after 24 hrs by immunoblotting analysis. Type of assay: functional, cell-based. In outline: as §1
Assay [9] deals with G-361. As to the kind of experiment: Induction of apoptosis in human G361 cells assessed as decrease in BCL-XL protein expression after 24 hrs by immunoblotting analysis. In kind it is functional, cell-based. In outline:
as §1

The subject of assay [10] is G-361. Kind of assay: Induction of apoptosis in human G361 cells assessed as increase in BCL-2 protein expression at 0.2 to 6 uM after 24 hrs by immunoblotting analysis. In kind it is functional, cell-based. In outline: as §1
For assay [11], the system named is G-361. As to the kind of experiment: Induction of apoptosis in human G361 cells assessed as decrease in caspase-7 zymogene at 0.2 to 6 uM after 24 hrs by immunoblotting analysis. Type of assay: functional, cell-based. In outline:
as §1

Assay [12] relates to G-361. As to the kind of experiment: Induction of apoptosis in human G361 cells assessed as PARP-1 cleavage at 0.2 to 6 uM after 24 hrs by immunoblotting analysis. Type of assay: functional, cell-based. Put shortly:
as §1

The subject of assay [13] is G-361. Kind of assay: Induction of apoptosis in human G361 cells assessed as decrease in caspase-3 zymogene at 0.2 to 6 uM after 24 hrs by immunoblotting analysis. Type of assay: functional, cell-based. In outline: as §1
For assay [14], the system named is G-361. Kind of assay: Induction of apoptosis in human G361 cells assessed as caspase-9 cleavage at 0.2 to 6 uM after 24 hrs by immunoblotting analysis. In kind it is functional, cell-based. Put shortly: as §1
The target in assay [15] is RAC-alpha serine/threonine-protein kinase (Homo sapiens) (UniProt P31749). Kind of assay: Inhibition of AKT phosphorylation at Ser473 in human G361 cells at 0.22 to 6 uM after 24 hrs by immunoblotting analysis. In kind it is cell-based. The following applies: G-361. Put shortly: as §1
In assay [16] the target is Mitogen-activated protein kinase; ERK1/ERK2 (Homo sapiens) (UniProt P27361+P28482). As to the kind of experiment: Inhibition of ERK1/2 phosphorylation at Thr202/Tyr204 in human G361 cells at 0.22 to 6 uM after 24 hrs by immunoblotting analysis. The settings on record: G-361. In kind it is cell-based. Put shortly:
as §1

Assay [17] concerns G-361. As to the kind of experiment: Upregulation of p27KIP1 protein expression in human G361 cells at 2 to 6 uM after 24 hrs by immunoblotting analysis. In kind it is functional, cell-based. In outline:
as §1

Assay [18] concerns G-361. As to the kind of experiment: Upregulation of p27KIP1 protein expression in human G361 cells at 670 nM after 24 hrs by immunoblotting analysis. Type of assay: functional, cell-based. In outline: as §1
The test system of assay [19] is G-361. Kind of assay: Effect on cyclin E protein expression in human G361 cells at 0.22 to 6 uM after 24 hrs by immunoblotting analysis. Type of assay: functional, cell-based. In outline: as §1
Assay [20] concerns G-361. Kind of assay: Effect on CDK2 protein expression in human G361 cells at 0.22 to 6 uM after 24 hrs by immunoblotting analysis. Type of assay: functional, cell-based. Put shortly:
as §1

The subject of assay [21] is G-361. As to the kind of experiment: Effect on CDK1 protein expression in human G361 cells at 0.22 to 6 uM after 24 hrs by immunoblotting analysis. In kind it is functional, cell-based. In outline: as §1
The test system of assay [22] is G-361. As to the kind of experiment: Downregulation of cyclin B protein expression in human G361 cells at 0.22 to 6 uM after 24 hrs by immunoblotting analysis. Type of assay: functional, cell-based. Put shortly: as §1
Assay [23] concerns G-361. Kind of assay: Downregulation of cyclin A protein expression in human G361 cells at 0.22 to 6 uM after 24 hrs by immunoblotting analysis. In kind it is functional, cell-based. In outline:
as §1

The subject of assay [24] is G-361. Kind of assay: Downregulation of CDK4 protein expression in human G361 cells at 0.22 to 6 uM after 24 hrs by immunoblotting analysis. Type of assay: functional, cell-based. Put shortly:
as §1

In assay [25] the test system is G-361. As to the kind of experiment: Cell cycle arrest in human G361 cells assessed as increase in sub-G1 phase population at 1 to 4 uM after 24 hrs by propidium iodide staining-based flow cytometric analysis in presence of BrdU. Type of assay: functional. In outline:
(§2)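 Asynchronously growing cells treated 24 h; cultures pulse-labelled with 10 µM BrdU for 30 min at 37 °C before harvest, washed in PBS, fixed in 70% ethanol, denatured in 2 M HCl, neutralized, stained with fluorescein anti-BrdU antibody then propidium iodide; flow cytometry with 488 nm laser; sub-G1 and BrdU-positive S-phase fractions scored.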
Background: Flow cytometry measures light scatter and fluorescence of single cells or particles in a stream.

In assay [26] the test system is G-361. Kind of assay: Cell cycle arrest in human G361 cells assessed as decrease in S phase population at 0.25 to 4 uM after 24 hrs by propidium iodide staining-based flow cytometric analysis in presence of BrdU. In kind it is functional. In outline:
as §2

pIC50: −log10 of the molar value. Active and inactive are the calls of the source. No cut-off for these calls is given here.

Sequence of RAC-alpha serine/threonine-protein kinase (Homo sapiens) (P31749 whole entry): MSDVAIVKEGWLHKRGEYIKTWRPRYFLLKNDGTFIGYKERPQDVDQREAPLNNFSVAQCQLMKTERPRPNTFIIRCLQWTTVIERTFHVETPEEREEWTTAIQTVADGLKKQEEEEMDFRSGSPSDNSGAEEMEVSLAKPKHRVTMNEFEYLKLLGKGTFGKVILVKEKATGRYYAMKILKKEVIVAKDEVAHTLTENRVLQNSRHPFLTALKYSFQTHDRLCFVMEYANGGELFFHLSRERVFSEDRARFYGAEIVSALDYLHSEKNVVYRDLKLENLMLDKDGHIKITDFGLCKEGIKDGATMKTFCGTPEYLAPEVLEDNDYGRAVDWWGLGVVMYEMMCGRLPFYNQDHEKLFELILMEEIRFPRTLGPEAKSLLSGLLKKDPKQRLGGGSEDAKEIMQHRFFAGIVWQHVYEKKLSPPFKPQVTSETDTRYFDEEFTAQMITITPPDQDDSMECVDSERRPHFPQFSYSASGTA
Sequence of Mitogen-activated protein kinase; ERK1/ERK2 (Homo sapiens) (P27361 whole entry, looked up): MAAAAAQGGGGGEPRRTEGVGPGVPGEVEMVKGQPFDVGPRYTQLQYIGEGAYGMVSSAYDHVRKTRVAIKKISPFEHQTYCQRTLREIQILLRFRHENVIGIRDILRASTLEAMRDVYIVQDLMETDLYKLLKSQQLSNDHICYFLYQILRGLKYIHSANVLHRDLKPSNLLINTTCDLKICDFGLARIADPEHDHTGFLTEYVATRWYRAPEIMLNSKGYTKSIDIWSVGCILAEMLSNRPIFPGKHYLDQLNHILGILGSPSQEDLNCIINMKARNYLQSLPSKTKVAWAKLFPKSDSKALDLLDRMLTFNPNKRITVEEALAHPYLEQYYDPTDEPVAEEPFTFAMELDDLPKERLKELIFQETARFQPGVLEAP
Sequence of Mitogen-activated protein kinase; ERK1/ERK2 (Homo sapiens) (P28482 whole entry, looked up): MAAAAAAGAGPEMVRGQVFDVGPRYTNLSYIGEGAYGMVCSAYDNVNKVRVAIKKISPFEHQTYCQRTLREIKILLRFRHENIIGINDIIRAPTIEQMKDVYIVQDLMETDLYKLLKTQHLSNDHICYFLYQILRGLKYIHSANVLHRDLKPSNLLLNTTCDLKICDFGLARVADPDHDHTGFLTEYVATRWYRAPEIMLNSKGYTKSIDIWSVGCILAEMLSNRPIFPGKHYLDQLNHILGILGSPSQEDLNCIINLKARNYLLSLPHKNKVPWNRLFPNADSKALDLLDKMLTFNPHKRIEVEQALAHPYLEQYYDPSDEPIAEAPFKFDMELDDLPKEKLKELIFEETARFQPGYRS

As to `O=C(N[C@@H](CC1CCCCC1)C(=O)Nc1cccc(C(F)(F)F)c1)c1cc(Cl)ccc1O`, the pIC50 is 5.82 in the assay with HCT-116; 5.89 in the assay on HeLa; 5.89 in the assay on G-361 [1]; 5.64 in the assay on MCF7; 5.47 in the assay with K562; 5.47 with HOS. Further, in the assay on G-361 [2], the “fold change (FC)” value was more than 10.
For the compound `O=C(N[C@@H](CC1CCCCC1)C(=O)Nc1ccc(Br)cc1)c1cc(Cl)ccc1O`, the negative logarithm of the IC50 (pIC50) is 5.70 in the assay on HCT-116; 5.89 in the assay on HeLa; 5.89 in the assay on G-361 [1]; 5.72 with MCF7; 5.52 in the assay on K562; 5.48 in the assay on HOS. Besides, in the assay with G-361 [2], the “fold change (FC)” value is reported as more than 10.
As to `CC(C)(C)[C@H](NC(=O)c1cc(Cl)ccc1O)C(=O)Nc1cccc(C(F)(F)F)c1`, the pIC50 with HCT-116 is 5.27; in the assay with HeLa it was 5.19; with G-361 [1], 5.08; in the assay with MCF7, 5.06; in the assay on K562 it was 5.23; in the assay on HOS it was 5.11. In addition, the result with G-361 [2] was Active.
As to `O=C(N[C@H](Cc1ccccc1)C(=O)Nc1ccc(Cl)cc1)c1cc(Cl)ccc1O`, the pIC50 with HCT-116 was 5.77; in the assay with HeLa, 5.96; with G-361 [1], 5.89; in the assay with MCF7 it was 5.46; in the assay on K562, 5.60; with HOS it was 5.60. In addition, the Activity entry with G-361 [3] and with G-361 [9] was “Dose-dependent effect” throughout. The outcome in the assay on G-361 [4], with G-361 [5], with G-361 [6], in the assay with G-361 [10], in the assay on G-361 [11] and in the assay on G-361 [12] was Active. Besides, the outcome with G-361 [13], with G-361 [14], in the assay on G-361 [18], with G-361 [19], in the assay on G-361 [20] and with G-361 [21] was Active. Besides, the outcome in the assay on G-361 [22], in the assay on G-361 [23], in the assay with G-361 [24], in the assay with G-361 [25] and in the assay with G-361 [26] was Active. Further, the result with G-361 [7], with G-361 [8] and with G-361 [17] was inactive. In addition, in the assay with G-361 [2], the “fold change (FC)” value is on record as more than 10. The inhibition result in [15] and in assay [16] was “Active” in each case.
For the compound `CC(C)[C@H](NC(=O)c1cc(Cl)ccc1O)C(=O)Nc1ccc(C(F)(F)F)cc1`, the pIC50 with HCT-116 is 5.23; in the assay on HeLa it was 5.27; in the assay on G-361 [1], 5.18; with MCF7 it was 5.14; with K562, 5.35; in the assay with HOS, 5.15. For the same compound, the outcome with G-361 [2] was Active.
Regarding `CC(C)[C@H](NC(=O)c1ccc(Cl)cc1O)C(=O)Nc1ccc(Cl)c(Cl)c1`, the pIC50 in the assay with MCF7 and in the assay with K562 was less than 5.00 in each case.
As to `CC(C)[C@H](NC(=O)c1cc(Cl)ccc1O)C(=O)Nc1ccc(Cl)cc1`, the pIC50 in the assay with MCF7 is less than 5.00; in the assay on K562, less than 4.70.

What is called pIC50 is −log10 of the IC50, conventionally taken in molar units.
